Laboratory results reported in article PMC5573263 (Journal of medicinal chemistry, 2016).

Key:
[1] = Mouse liver microsome assay; format: in vitro ADME; details: for metabolism of the C-4 carboxanilide aromatic ring: microsomal metabolism studies, in words; for CLint scaled at 0.08 uM: female, CD-1, mouse, liver microsomes, pH 7.4
Method in brief: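 Pooled female CD-1 mouse liver microsomes in 0.1 M potassium phosphate (pH 7.4) with EDTA. Test compound (0.08 uM final) incubated with NADPH-regenerating system at 37 °C, shaken, in triplicate. At 0, 0.5, 1, 2 and 4 h, quenched with cold methanol containing 2 μM caffeine internal standard; UPLC-MS. Half-life from the decay slope; CLint scaled with 0.5 mg/mL protein, 45 mg microsome/g liver and 52 g liver/kg.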

[2] = Dose related exposure in the rat; format: in vivo; details: data not shown
Ames' assay = format: cell-based

SMILES	CLint scaled at 0.08 uM [1] [mL/min/kg]	also measured
COc1ccc(NC(=O)[C@H]2c3ccccc3C(=O)N(CC(C)C)[C@@H]2c2cccs2)cc1Cl (racemic) [10b]	–	metabolism of the C-4 carboxanilide aromatic ring [1]: readily demethylated
CC(C)CN1C(=O)c2ccccc2[C@H](C(=O)Nc2cccc(C#N)c2)[C@H]1c1cccs1 (racemic) [10d]	195	metabolism of the C-4 carboxanilide aromatic ring [1]: hydroxylated
CC(C)CN1C(=O)c2ccccc2[C@H](C(=O)Nc2ccc(F)c(C#N)c2)[C@H]1c1ccc(C#N)s1 (racemic) [11l]	44.7	–
CC(C)CN1C(=O)c2ccccc2[C@H](C(=O)Nc2ccc(F)c(C#N)c2)[C@H]1c1cn[nH]c1 (racemic) [11t]	162	–
N#Cc1cc(NC(=O)[C@H]2c3ccccc3C(=O)N(CC(F)(F)F)[C@@H]2c2cn[nH]c2)ccc1F (relative stereo) [13h, (3S*,4S*)-N-(3-Cyano-4-fluorophenyl)-1-oxo-3-(1H-pyrazol-4-yl)-2-(2,2,2-trifluoroethyl)-1,2,3,4-tetrahydroisoquinoline-4-carboxamide]	< 13.5	–
N#Cc1cc(NC(=O)[C@H]2c3ccccc3C(=O)N(CC(F)(F)F)[C@@H]2c2cccnc2)ccc1F (relative stereo) [13i, (3S*,4S*)-N-(3-Cyano-4-fluorophenyl)-1-oxo-3-(pyridin-3-yl)-2-(2,2,2-trifluoroethyl)-1,2,3,4-tetrahydroisoquinoline-4-carboxamide]	33.1	dose related exposure [2]: excellent dose related exposure
N#Cc1cc(N)ccc1F [3-cyano-4-fluoroaniline]	–	Ames' assay result (Ames' assay): negative
